Hits are enriched below; roughly 4% of the tested compounds scored in any of these assays.
Smad3 inh: inhibitors of human Smad3 transcription factor binding | TR-FRET Smad3/Dy647-FoxH1 peptide binding, europium anti-His | inhibition, % at 25 µM | 88,000 tested, 0.29% active;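 active means compounds that reduce the energy-transfer binding signal between the protein and its labelled peptide by more than half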;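 further: 0% = Smad3 plus labelled peptide maximal FRET and 100% = peptide-only background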
Target sequence (P84022 whole entry, looked up): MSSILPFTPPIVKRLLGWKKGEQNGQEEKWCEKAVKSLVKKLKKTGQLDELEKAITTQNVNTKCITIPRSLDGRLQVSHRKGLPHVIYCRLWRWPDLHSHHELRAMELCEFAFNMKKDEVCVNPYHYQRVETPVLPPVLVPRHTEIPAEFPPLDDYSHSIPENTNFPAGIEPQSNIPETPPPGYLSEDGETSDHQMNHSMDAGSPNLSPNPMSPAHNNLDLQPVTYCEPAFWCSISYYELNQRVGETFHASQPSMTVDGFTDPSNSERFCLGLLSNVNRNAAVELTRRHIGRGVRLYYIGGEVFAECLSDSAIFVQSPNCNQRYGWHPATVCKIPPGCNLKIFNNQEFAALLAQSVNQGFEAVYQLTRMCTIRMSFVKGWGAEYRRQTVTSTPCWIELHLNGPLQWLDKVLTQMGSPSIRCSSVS
FAK inh: blocks human focal adhesion kinase activity. inhibition, %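 (tested at 7 µM)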. biochemical FAK kinase activity assay. AID 727. 97,000 tested, 0.84% active. Q05397;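 further: 0% = DMSO and 100% = reference compound high control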
ERa SRC1 inh: blocks coactivator binding to human estrogen receptor alpha; TR-FRET ER-alpha LBD / SRC-1 peptide, estradiol-bound; P03372; 86,000 tested, 1.7% active; inhibition, % at 25.6 µM; in the data active means inhibition above about 50%;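 further: 0% = receptor plus peptide control and 100% = peptide only without receptor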
ERa coact pot: enhances coactivator binding to human estrogen receptor alpha; coactivator binding (% of control), % at 25.6 µM; TR-FRET ERalpha-LBD/SRC-Cy5 coactivator binding, 2 h; 100 = basal binding, no effect; AID 639; 86,000 tested, 1.3% active; in the data active means activity above about 200%;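 further: binding measured in presence of low estradiol as agonist stimulus; 0% = peptide alone without receptor and 100% = receptor with peptide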
ERb coact inh: blocks coactivator binding to human estrogen receptor beta; 86,000 tested, 1.3% active; TR-FRET ER-beta LBD / SRC1-Cy5 peptide binding; receptor agonist-loaded with 1 µM estradiol; inhibition, % at 25.6 µM;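 active means compounds whose percent inhibition of the receptor-coactivator binding signal exceeds about 50% in the single-dose screen, limit read from the data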;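 further: 0% = receptor plus peptide wells without compound and 100% = peptide-only wells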
HIV Rev-RRE inh: disrupts HIV-1 Rev binding to RRE RNA; Rev peptide-RRE RNA binding, FRET; inhibition, % at 8 µM; P05866; 97,000 tested, 0.79% active; AID 704;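 active means inhibition above the screen-wide mean plus 3 SD, cut at about 35% in these data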;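 further: 0% = median DMSO wells and 100% = median Neomycin B control wells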
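Material: labelled RRE RNA duplex and labelled Rev peptide / Buffer or medium: HEPES pH 7.5 salt buffer with EDTA / Compound dosing: single point, 8 µM final nominal compound concentration / Benchmarks: DMSO low control, neomycin B high control / Timing: 5 min preincubation and 15 min binding, 25 °C / Technique: FRET fluorescence readout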
FAK inh conf: confirmation of human focal adhesion kinase (FAK) inhibitors | 750 tested, 28% active | inhibition, % at 7 µM | shares compounds with FAK inh | FAK kinase biochemical inhibition assay
Numbers without * were called inactive; [ ] = another dose, or the depositor's remark. Unless noted, no stated cut-off is given here; in the data, active means inhibition above about 19%; inactive means the rest.

Clc1ccc(Br)cc1-c1nc(-c2ccncc2)no1 was read as Smad3 inh 9, FAK inh 28*, ERa SRC1 inh 34, ERa coact pot 246*[fluorescence artefact?], ERb coact inh 27, HIV Rev-RRE inh 5 and FAK inh conf 6.
Oc1ccc(N=Cc2ccc(O)c(O)c2)cc1 was read as FAK inh 22*, HIV Rev-RRE inh -2 and FAK inh conf 2.
Cc1ccc(C)c(S(=O)(=O)C(C#N)c2nc3ccccc3nc2N2CCCC2)c1 (stereo not given) was read as Smad3 inh 3, FAK inh 2, ERa SRC1 inh -1, ERa coact pot 77, ERb coact inh 9 and HIV Rev-RRE inh 64*.
`COc1cccc2sc(NC(=O)c3ccc(S(=O)(=O)N4CCOCC4)cc3)nc12` gave Smad3 inh 0, FAK inh -4, ERa SRC1 inh 0, ERa coact pot 92, ERb coact inh -7 and HIV Rev-RRE inh -1.
For O=C(O)CC[C@]1(C(=O)O)CCC(=O)c2ccccc21 the results were Smad3 inh -23.
For Cc1ccc(C(=O)N/N=C/c2ccc([N+](=O)[O-])s2)cc1 the results were Smad3 inh 9, FAK inh 50*, ERa SRC1 inh 67*, ERa coact pot 36, ERb coact inh 40, HIV Rev-RRE inh -11 and FAK inh conf 11.
For C/C(O)=c1/ccc2cccc3nc(C)nc1c23 the results were Smad3 inh 1, FAK inh 24*, ERa SRC1 inh -4, ERa coact pot 95, ERb coact inh 1, HIV Rev-RRE inh 91*[fluorescence artefact?] and FAK inh conf 7.
`O=S(O)O.O=S(O)O.[Co].[NH2-].[NH2-].[NH2-].[NH2-]` gave Smad3 inh 6.
For C#CCOC(=O)[C@H](N)CC(N)=O the results were Smad3 inh -3.
Screening Cc1ccc(CNC(=O)CSc2c3c(nc4cc(Cl)ccc24)CCCC3)o1 returned Smad3 inh 16, FAK inh 7, ERa SRC1 inh 16, ERa coact pot 99, ERb coact inh 12 and HIV Rev-RRE inh 9.
CC1(C)[C@@H]2CC[C@@]1(CS(=O)(=O)Nc1ccccc1)C(=O)C2 was read as Smad3 inh -15.
Screening Cc1ccc(C)c(C(=N)c2ccccc2Cc2ccccc2)c1 returned Smad3 inh 3.
`Cc1ccn2c(NC(=O)c3ccco3)c(-c3ccccc3)nc2c1` gave Smad3 inh -1, FAK inh -3, ERa SRC1 inh -17, ERa coact pot 109, ERb coact inh -17 and HIV Rev-RRE inh 3.
Screening CCOC(=O)c1sc(C)c2c1NC1(CCCCCC1)NC2=O returned Smad3 inh -8, FAK inh 68*, ERa SRC1 inh -3, ERa coact pot 161, ERb coact inh -7, HIV Rev-RRE inh 0 and FAK inh conf 1.
For O=C(Oc1ccc2c(c1)OCO2)c1cc2c(s1)CCC2 the results were Smad3 inh 0, FAK inh 24*, ERa SRC1 inh 93*[fluorescence artefact?], ERa coact pot 11, ERb coact inh 83*, HIV Rev-RRE inh -17 and FAK inh conf 3.
`Cc1ncsc1C(=O)NCc1ccc(N2CCCC2=O)cc1` gave Smad3 inh 4, FAK inh 4, ERa SRC1 inh -11, ERa coact pot 124, ERb coact inh -2 and HIV Rev-RRE inh 2.
Cc1nn(C(=O)c2ccco2)c(C)c1CN1C(=O)c2ccccc2C1=O was read as Smad3 inh 1, FAK inh 32*, ERa SRC1 inh 28, ERa coact pot 200*[fluorescence artefact?], ERb coact inh 8, HIV Rev-RRE inh 6 and FAK inh conf 8.
For CCN(CC)S(=O)(=O)c1ccc(N=Nc2c(C)[nH]n(C(N)=S)c2=O)cc1 the results were Smad3 inh -13, FAK inh -3, ERa SRC1 inh -8, ERa coact pot 93, ERb coact inh -5 and HIV Rev-RRE inh -4.

Screening data from PubChem BioAssay.
